{"source": "ChEMBL document CHEMBL4257575", "about": "“Discovery of Novel Flavonoid Dimers To Reverse Multidrug Resistance Protein 1 (MRP1, ABCC1) Mediated Drug Resistance in Cancers Using a High Throughput Platform with \"Click Chemistry\"” (J Med Chem, 2018)", "data": [{"molecular_target": "Multidrug resistance-associated protein 1 (Homo sapiens, UniProt P33527)", "sequence (P33527 whole entry)": "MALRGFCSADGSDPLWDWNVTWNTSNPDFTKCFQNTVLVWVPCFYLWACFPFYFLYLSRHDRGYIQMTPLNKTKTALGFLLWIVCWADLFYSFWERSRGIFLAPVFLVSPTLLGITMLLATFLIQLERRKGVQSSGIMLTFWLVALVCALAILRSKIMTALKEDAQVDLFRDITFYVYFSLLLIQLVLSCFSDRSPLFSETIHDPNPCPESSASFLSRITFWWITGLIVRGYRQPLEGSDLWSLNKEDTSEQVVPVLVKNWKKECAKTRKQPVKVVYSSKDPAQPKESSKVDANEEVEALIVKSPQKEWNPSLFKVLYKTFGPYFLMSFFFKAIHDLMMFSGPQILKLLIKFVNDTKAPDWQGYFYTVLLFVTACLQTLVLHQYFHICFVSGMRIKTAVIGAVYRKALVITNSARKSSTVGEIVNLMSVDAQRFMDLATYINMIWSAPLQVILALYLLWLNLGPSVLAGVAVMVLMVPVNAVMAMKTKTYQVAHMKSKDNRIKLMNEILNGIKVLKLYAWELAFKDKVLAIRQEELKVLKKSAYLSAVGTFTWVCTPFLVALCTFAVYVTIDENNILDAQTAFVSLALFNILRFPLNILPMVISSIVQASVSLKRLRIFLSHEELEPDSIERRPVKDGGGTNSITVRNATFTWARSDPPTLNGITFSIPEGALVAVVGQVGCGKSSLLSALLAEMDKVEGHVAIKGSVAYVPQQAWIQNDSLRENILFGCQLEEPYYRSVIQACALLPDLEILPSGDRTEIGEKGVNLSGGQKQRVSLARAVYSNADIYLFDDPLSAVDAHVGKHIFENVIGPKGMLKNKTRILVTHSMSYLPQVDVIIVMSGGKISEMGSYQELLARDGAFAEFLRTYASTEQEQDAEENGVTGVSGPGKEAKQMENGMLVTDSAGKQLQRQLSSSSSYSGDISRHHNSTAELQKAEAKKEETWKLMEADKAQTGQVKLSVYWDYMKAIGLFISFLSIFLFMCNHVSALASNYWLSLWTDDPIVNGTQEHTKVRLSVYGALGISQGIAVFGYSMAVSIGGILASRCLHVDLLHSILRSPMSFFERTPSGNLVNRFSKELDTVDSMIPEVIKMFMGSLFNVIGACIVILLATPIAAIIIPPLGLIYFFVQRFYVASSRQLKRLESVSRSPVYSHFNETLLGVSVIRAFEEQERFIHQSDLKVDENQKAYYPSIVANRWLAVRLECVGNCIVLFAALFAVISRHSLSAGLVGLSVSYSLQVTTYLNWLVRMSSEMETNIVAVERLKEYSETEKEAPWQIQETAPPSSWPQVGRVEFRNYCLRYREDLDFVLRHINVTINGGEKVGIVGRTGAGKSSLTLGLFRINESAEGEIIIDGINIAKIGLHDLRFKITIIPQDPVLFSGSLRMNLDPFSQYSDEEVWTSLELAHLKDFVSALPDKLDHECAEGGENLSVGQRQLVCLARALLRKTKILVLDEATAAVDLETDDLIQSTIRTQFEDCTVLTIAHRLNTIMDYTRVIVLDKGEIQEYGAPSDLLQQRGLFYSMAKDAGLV", "test": "Inhibition of MRP1 in human 2008/MRP1 cells assessed as potentiation of doxorubicin-induced cytotoxicity by measuring cell survival at 2 uM after 5 days by MTS assay relative to control", "format": "cell-based", "conditions": "120 h", "method_in_brief": "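2008/MRP1 cells (retroviral human MRP1 transfectant; RPMI 1640, 10% FBS) at 4,000 per well, with 100 nM doxorubicin plus crude, unpurified click products in DMSO: 2 µM in the primary screen, 1 µM in the secondary. Incubated 5 days at 37 °C. MTS/PMS added for 2 h at 37 °C, absorbance read at 490 nm. % survival is relative to wells without DOX or product. Run in triplicate, at least three experiments.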", "units": {"Survival": "%"}, "values": [{"smiles": "Cc1ccc(C(=O)/C=C/c2ccc(OCCCCc3cn(CCOCCOc4ccc(-c5cc(=O)c6cc(F)ccc6o5)cc4)nn3)cc2)c(O)c1", "Survival": 71}, {"smiles": "Cc1ccc2oc(-c3ccc(OCCOCCOCCn4cc(CN(Cc5cn(CCOCCOCCOc6ccc(-c7cc(=O)c8cc(C)ccc8o7)cc6)nn5)Cc5cn(CCOCCOCCOc6ccc(-c7cc(=O)c8cc(C)ccc8o7)cc6)nn5)nn4)cc3)cc(=O)c2c1", "Survival": 71}, {"smiles": "[N-]=[N+]=NCCOCCOCCOc1ccc(-c2cc(=O)c3cc(F)ccc3o2)cc1", "Survival": 85}, {"smiles": "O=c1cc(-c2ccc(OCCOCCn3cc(CN4CCN(Cc5cn(CCOCCOc6ccc(-c7cc(=O)c8ccccc8o7)cc6)nn5)CC4)nn3)cc2)oc2ccccc12", "Survival": 116}, {"smiles": "O=c1cc(-c2ccc(OCCOCCOCCn3cc(CCCOc4ccc5c(=O)cc(-c6ccccc6)oc5c4)nn3)cc2)oc2ccccc12", "Survival": 54}, {"smiles": "O=c1cc(-c2ccc(OCCOCCOCCn3cc(COCCOc4ccc5c(=O)cc(-c6ccccc6)oc5c4)nn3)cc2)oc2ccccc12", "Survival": 59}, {"smiles": "O=c1cc(-c2ccccc2)oc2cc(OCCCc3cn(CCOCCOCCOc4ccc(-c5oc6ccccc6c(=O)c5OCc5ccccc5)cc4)nn3)ccc12", "Survival": 63}, {"smiles": "O=c1cc(-c2ccccc2)oc2c(OCCn3cc(CNc4ccccc4)nn3)cccc12", "Survival": 85}, {"smiles": "COc1cccc(COc2c(-c3ccc(OCCCCc4cn(CCOCCOCCOc5ccc(-c6cc(=O)c7cc(F)ccc7o6)cc5)nn4)cc3)oc3ccccc3c2=O)c1", "Survival": 60}, {"smiles": "O=Cc1ccc(OCCCCc2cn(CCOCCOCCOc3ccc(-c4oc5ccccc5c(=O)c4OCc4ccccc4)cc3)nn2)cc1", "Survival": 75}, {"smiles": "Cc1ccc2oc(-c3ccc(OCCCCc4cn(CCOCCOc5ccc(-c6oc7ccccc7c(=O)c6OCc6ccccc6)cc5)nn4)cc3)cc(=O)c2c1", "Survival": 73}, {"smiles": "O=c1c(OCc2ccccc2)c(-c2ccc(OCCOCCOCCn3cc(CN(Cc4ccccc4)Cc4cn(CCOCCOCCOc5ccc(-c6oc7ccccc7c(=O)c6OCc6ccccc6)cc5)nn4)nn3)cc2)oc2ccccc12", "Survival": 87}, {"smiles": "CN(CCN(C)Cc1cn(CCOCCOc2ccc(-c3cc(=O)c4ccccc4o3)cc2)nn1)Cc1cn(CCOCCOc2ccc(-c3cc(=O)c4ccccc4o3)cc2)nn1", "Survival": 87}, {"smiles": "Cc1ccc(O)c(C(=O)/C=C/c2ccc(OCCCCc3cn(CCOCCOCCOc4ccc(-c5oc6ccccc6c(=O)c5OCc5ccccc5)cc4)nn3)cc2)c1", "Survival": 76}, {"smiles": "CN(CCN(C)Cc1cn(CCOCCOCCOc2ccc3c(=O)cc(-c4ccccc4)oc3c2)nn1)Cc1cn(CCOCCOCCOc2ccc3c(=O)cc(-c4ccccc4)oc3c2)nn1", "Survival": 88}, {"smiles": "O=c1[nH]c(-c2ccc(OCCCc3cn(CCOCCOCCOc4ccc(-c5cc(=O)c6ccccc6o5)cc4)nn3)cc2)nc2ccccc12", "Survival": 76}, {"smiles": "C#CCCCCOc1ccc(/C=C/C(=O)c2ccc(F)cc2O)cc1", "Survival": 99}, {"smiles": "Cc1ccc2oc(-c3ccc(OCCOCCOCCn4cc(-c5ccc(-c6cn(CCOCCOCCOc7ccc(-c8cc(=O)c9cc(C)ccc9o8)cc7)nn6)cc5)nn4)cc3)cc(=O)c2c1", "Survival": 74}, {"smiles": "O=c1cc(-c2ccc(OCCOCCOCCn3cc(-c4ccc(-c5cn(CCOCCOCCOc6ccc(-c7cc(=O)c8ccccc8o7)cc6)nn5)cc4)nn3)cc2)oc2ccccc12", "Survival": 83}, {"smiles": "Cc1ccc(O)c(C(=O)/C=C/c2ccc(OCCCCc3cn(CCOCCOCCOc4ccc(-c5cc(=O)c6cc(F)ccc6o5)cc4)nn3)cc2)c1", "Survival": 72}, {"smiles": "O=c1cc(-c2ccccc2)oc2cc(OCCOCCn3cc(COCCOc4ccc5c(=O)cc(-c6ccccc6)oc5c4)nn3)ccc12", "Survival": 60}, {"smiles": "C#CCCN1C(=O)c2ccccc2C1=O", "Survival": 83}, {"smiles": "O=c1cc(-c2ccc(OCCCc3cn(CCOCCOc4ccc(-c5oc6ccccc6c(=O)c5OCc5ccccc5)cc4)nn3)cc2)oc2ccc(F)cc12", "Survival": 97}, {"smiles": "O=c1cc(-c2ccccc2)oc2cc(OCCOCCn3cc(CN(Cc4cn(CCOCCOc5ccc6oc(-c7ccccc7)cc(=O)c6c5)nn4)Cc4cn(CCOCCOc5ccc6oc(-c7ccccc7)cc(=O)c6c5)nn4)nn3)ccc12", "Survival": 83}, {"smiles": "COc1cccc(COc2c(-c3ccc(OCCOCCn4cc(CCCOc5ccc(-c6cc(=O)c7ccc(F)cc7o6)cc5)nn4)cc3)oc3ccccc3c2=O)c1", "Survival": 61}, {"smiles": "COc1cccc(COc2c(-c3ccc(OCCCCc4cn(CCOCCOc5ccc6c(=O)cc(-c7ccccc7)oc6c5)nn4)cc3)oc3ccccc3c2=O)c1", "Survival": 56}, {"smiles": "Cc1ccc2oc(-c3ccc(OCCOCCOCCn4cc(CCN5C(=O)c6ccccc6C5=O)nn4)cc3)cc(=O)c2c1", "Survival": 81}, {"smiles": "CN(CCN(C)Cc1cn(CCOCCOc2cccc(-c3oc4ccccc4c(=O)c3OCc3ccccc3)c2)nn1)Cc1cn(CCOCCOc2cccc(-c3oc4ccccc4c(=O)c3OCc3ccccc3)c2)nn1", "Survival": 83}, {"smiles": "C#CCN(CCOc1ccc2c(=O)cc(-c3ccccc3)oc2c1)Cc1ccccc1", "Survival": 86}, {"smiles": "COc1cccc(COc2c(-c3ccc(OCCOCCn4cc(CN(Cc5cn(CCOCCOc6ccc(-c7oc8ccccc8c(=O)c7OCc7cccc(OC)c7)cc6)nn5)Cc5cn(CCOCCOc6ccc(-c7oc8ccccc8c(=O)c7OCc7cccc(OC)c7)cc6)nn5)nn4)cc3)oc3ccccc3c2=O)c1", "Survival": 86}, {"smiles": "Cc1ccc2oc(-c3ccc(OCCOCCOCCn4cc(CCCCOc5ccc6c(=O)cc(-c7ccccc7)oc6c5)nn4)cc3)cc(=O)c2c1", "Survival": 51}, {"smiles": "O=c1cc(-c2ccccc2)oc2cc(OCCOCc3cn(CCOCCOc4ccc(-c5cc(=O)c6cc(F)ccc6o5)cc4)nn3)ccc12", "Survival": 54}, {"smiles": "O=C(/C=C/c1ccc(OCCCCc2cn(CCOCCOc3cccc(-c4oc5ccccc5c(=O)c4OCc4ccccc4)c3)nn2)cc1)c1ccc(F)cc1O", "Survival": 68}, {"smiles": "O=c1cc(-c2ccc(OCCOCCOCCn3cc(CNc4ccccc4)nn3)cc2)oc2ccc(F)cc12", "Survival": 90}, {"smiles": "COCOc1cc(OCc2ccccc2)c2c(=O)cc(-c3ccc(OCCCc4cn(CCOCCOCCOc5ccc(-c6cc(=O)c7cc(C)ccc7o6)cc5)nn4)cc3)oc2c1", "Survival": 53}, {"smiles": "O=c1c(OCc2ccccc2)c(-c2cccc(OCCOCCn3cc(CN4CCN(Cc5cn(CCOCCOc6cccc(-c7oc8ccccc8c(=O)c7OCc7ccccc7)c6)nn5)CC4)nn3)c2)oc2ccccc12", "Survival": 84}, {"smiles": "O=c1cc(-c2ccc(OCCCc3cn(CCOCCOc4cccc(-c5oc6ccccc6c(=O)c5OCc5ccccc5)c4)nn3)cc2)oc2ccc(F)cc12", "Survival": 79}, {"smiles": "O=c1c(OCc2ccccc2)c(-c2ccc(OCCOCCOCCn3cc(-c4ccc(-c5cn(CCOCCOCCOc6ccc(-c7oc8ccccc8c(=O)c7OCc7ccccc7)cc6)nn5)cc4)nn3)cc2)oc2ccccc12", "Survival": 86}, {"smiles": "O=C1c2ccccc2C(=O)N1CCc1cn(CCOCCOc2cccc(-c3oc4ccccc4c(=O)c3OCc3ccccc3)c2)nn1", "Survival": 62}, {"smiles": "COCOc1cc(OCc2ccccc2)c2c(=O)cc(-c3ccc(OCCCc4cn(CCOCCOCCOc5ccc(-c6cc(=O)c7cc(F)ccc7o6)cc5)nn4)cc3)oc2c1", "Survival": 58}, {"smiles": "O=c1cc(-c2ccccc2)oc2cc(OCCOCCn3cc(-c4cccc(-c5cn(CCOCCOc6ccc7oc(-c8ccccc8)cc(=O)c7c6)nn5)c4)nn3)ccc12", "Survival": 76}, {"smiles": "O=c1cc(-c2ccc(OCCCc3cn(CCOCCOCCOc4ccc5c(=O)cc(-c6ccccc6)oc5c4)nn3)cc2)oc2cc(F)ccc12", "Survival": 52}, {"smiles": "C#CCCCCOc1ccc(-c2oc3ccccc3c(=O)c2OCc2cccc(OC)c2)cc1", "Survival": 71}, {"smiles": "O=c1cc(-c2ccccc2)oc2cc(OCCOCCOCCn3cc(CN(CCOc4ccc5c(=O)cc(-c6ccccc6)oc5c4)Cc4ccccc4)nn3)ccc12", "Survival": 51}, {"smiles": "COCOc1cc(OCc2ccccc2)c2c(=O)cc(-c3ccc(OCCCc4cn(CCOCCOc5ccc(-c6oc7ccccc7c(=O)c6OCc6ccccc6)cc5)nn4)cc3)oc2c1", "Survival": 88}, {"smiles": "O=c1c(OCc2ccccc2)c(-c2ccc(OCCOCCOCCn3cc(CNc4ccccc4)nn3)cc2)oc2ccccc12", "Survival": 87}, {"smiles": "Cc1ccc(C(=O)/C=C/c2ccc(OCCCCc3cn(CCOCCOCCOc4ccc(-c5cc(=O)c6cc(F)ccc6o5)cc4)nn3)cc2)c(O)c1", "Survival": 51}, {"smiles": "O=Cc1ccc(OCCCCc2cn(CCOCCOc3ccc(-c4cc(=O)c5ccccc5o4)cc3)nn2)cc1", "Survival": 75}, {"smiles": "C#CCOCCOc1ccc2c(=O)cc(-c3ccccc3)oc2c1", "Survival": 98}, {"smiles": "Cc1ccc(O)c(C(=O)/C=C/c2ccc(OCCCCc3cn(CCOCCOCCOc4ccc(-c5cc(=O)c6cc(C)ccc6o5)cc4)nn3)cc2)c1", "Survival": 67}, {"smiles": "O=c1[nH]c(-c2ccc(OCCCc3cn(CCOCCOc4ccc(-c5cc(=O)c6ccccc6o5)cc4)nn3)cc2)nc2ccccc12", "Survival": 58}, {"smiles": "O=c1cc(-c2ccc(OCCOCCn3cc(CN4CCN(Cc5cn(CCOCCOc6ccc(-c7cc(=O)c8cc(F)ccc8o7)cc6)nn5)CC4)nn3)cc2)oc2ccc(F)cc12", "Survival": 86}, {"smiles": "O=c1cc(-c2ccc(OCCOCCOCCn3cc(CNc4ccccc4)nn3)cc2)oc2ccccc12", "Survival": 88}, {"smiles": "COc1cccc(COc2c(-c3ccc(OCCOCCn4cc(CCCCOc5ccc(C=O)cc5)nn4)cc3)oc3ccccc3c2=O)c1", "Survival": 76}, {"smiles": "COCOc1cc(OCc2ccccc2)c2c(=O)cc(-c3ccc(OCCCc4cn(CCOCCOCCOc5ccc6c(=O)cc(-c7ccccc7)oc6c5)nn4)cc3)oc2c1", "Survival": 76}, {"smiles": "O=c1cc(-c2ccc(OCCCc3cn(CCOCCOCCOc4ccc(-c5cc(=O)c6cc(F)ccc6o5)cc4)nn3)cc2)oc2ccc(F)cc12", "Survival": 76}, {"smiles": "O=C(/C=C/c1ccc(OCCCCc2cn(CCOCCOc3ccc(-c4oc5ccccc5c(=O)c4OCc4ccccc4)cc3)nn2)cc1)c1ccc(F)cc1O", "Survival": 69}, {"smiles": "O=C(/C=C/c1ccc(OCCCCc2cn(CCOCCOc3ccc(-c4cc(=O)c5cc(F)ccc5o4)cc3)nn2)cc1)c1ccccc1O", "Survival": 72}, {"smiles": "C#CCCCCOc1ccc(/C=C/C(=O)c2cc(CC)ccc2O)cc1", "Survival": 103}, {"smiles": "CCc1ccc(O)c(C(=O)/C=C/c2ccc(OCCCCc3cn(CCOCCOCCOc4ccc(-c5oc6ccccc6c(=O)c5OCc5ccccc5)cc4)nn3)cc2)c1", "Survival": 77}, {"smiles": "O=Cc1ccc(OCCCCc2cn(CCOCCOc3ccc4c(=O)cc(-c5ccccc5)oc4c3)nn2)cc1", "Survival": 82}, {"smiles": "[N-]=[N+]=NCCOCCOCCOc1ccc2c(=O)cc(-c3ccccc3)oc2c1", "Survival": 90}]}]}
